Measured values from different studies.
Protocols differ between the studies behind these lines.
Target: Serine/threonine-protein kinase Nek1 (NEK1, Homo sapiens, UniProt Q96PY6)
Sequence (Q96PY6 1-1258, as in one of the studies): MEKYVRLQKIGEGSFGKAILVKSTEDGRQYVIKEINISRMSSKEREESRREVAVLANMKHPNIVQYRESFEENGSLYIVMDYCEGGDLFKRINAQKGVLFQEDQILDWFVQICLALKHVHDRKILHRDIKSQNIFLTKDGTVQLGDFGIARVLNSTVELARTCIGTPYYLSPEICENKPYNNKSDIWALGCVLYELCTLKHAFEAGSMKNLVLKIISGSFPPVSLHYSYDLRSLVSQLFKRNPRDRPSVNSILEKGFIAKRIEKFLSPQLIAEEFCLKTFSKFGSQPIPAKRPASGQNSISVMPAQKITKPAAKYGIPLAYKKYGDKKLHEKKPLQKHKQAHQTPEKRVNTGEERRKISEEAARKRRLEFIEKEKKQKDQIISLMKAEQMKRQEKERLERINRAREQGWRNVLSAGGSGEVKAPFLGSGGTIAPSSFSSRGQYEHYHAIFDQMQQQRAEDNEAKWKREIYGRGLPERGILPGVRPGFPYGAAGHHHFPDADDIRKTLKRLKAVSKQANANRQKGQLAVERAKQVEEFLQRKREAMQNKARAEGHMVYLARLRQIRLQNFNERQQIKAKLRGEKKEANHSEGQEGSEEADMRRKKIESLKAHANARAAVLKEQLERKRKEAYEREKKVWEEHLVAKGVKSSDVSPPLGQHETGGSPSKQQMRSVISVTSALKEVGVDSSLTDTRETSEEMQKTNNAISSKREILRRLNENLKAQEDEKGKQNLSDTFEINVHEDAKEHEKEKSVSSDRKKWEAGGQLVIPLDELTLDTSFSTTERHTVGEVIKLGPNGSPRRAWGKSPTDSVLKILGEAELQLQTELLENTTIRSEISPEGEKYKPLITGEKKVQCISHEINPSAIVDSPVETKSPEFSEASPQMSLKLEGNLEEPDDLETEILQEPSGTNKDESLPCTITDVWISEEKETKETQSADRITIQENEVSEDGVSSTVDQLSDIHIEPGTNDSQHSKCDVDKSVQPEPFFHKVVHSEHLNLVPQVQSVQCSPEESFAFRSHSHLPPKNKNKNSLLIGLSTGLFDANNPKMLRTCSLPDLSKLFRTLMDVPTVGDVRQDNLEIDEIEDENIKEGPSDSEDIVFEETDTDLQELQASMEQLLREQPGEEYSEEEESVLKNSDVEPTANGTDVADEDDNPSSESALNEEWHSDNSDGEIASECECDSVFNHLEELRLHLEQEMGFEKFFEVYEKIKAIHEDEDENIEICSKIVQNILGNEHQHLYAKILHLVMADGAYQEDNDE

C[C@@H]1CCN(c2nccc(-c3cnn4ncccc34)n2)C1 — remaining binding (binding; 1 µM): 100%
O=C(c1ccc(Nc2ncc(Cl)c(-c3ccc(Cl)s3)n2)cc1)N1CCC(N2CCCC2)CC1 — remaining binding (binding, competition with immobilised ligand; 1 µM): 23%
CNC(=O)[C@@H]1CC[C@@H](n2c(-c3ccc4cnccc4c3)nc3ccc(C(=O)NCc4cccc(C(N)=O)c4)cc32)C1 — remaining binding (binding, competition with immobilised ligand; 1 µM): 100%
FC(F)(F)Oc1cccc(-c2cnc3ccc(-c4ccncc4)nn23)c1 — remaining binding (cell-free assay, competition with immobilised ligand; 5 µM): 78%
Cc1cnc(Nc2ccc(C(=O)N3CCC(N4CCCC4)CC3)cc2)nc1-c1cc2ccccc2s1 — remaining binding (binding, competition with immobilised ligand; 1 µM): 18%
COc1cnc(Nc2cccc(S(N)(=O)=O)c2)nc1N1CCN(c2ccccc2)CC1 — remaining binding (binding, competition with immobilised ligand; 1 µM): 92%
Cn1nc(C(=O)NCc2ccc(C(=O)O)cc2)cc1-c1ccc2[nH]ccc2c1 — remaining binding (cell-free assay, competition with immobilised ligand; 0.1 µM): 100%
C[C@@H](c1ccc(-n2cnc3c(N)ncnc32)cc1)N1CCc2nn(C)c(Cc3ccccc3)c2C1=O — remaining binding (binding, competition with immobilised ligand; 0.1 µM): 87%
Nc1ncc2c(n1)-c1c([nH]c3ccc(C#CC4CC4)cc13)CCCC2 — remaining binding (binding, competition with immobilised ligand; 1 µM): 100%
O=C(N[C@H]1CCCCC/C=C\C2C[C@@]2(C(=O)O)NC(=O)[C@@H]2C[C@@H](Oc3ccncc3)CN2C1=O)OC1CCCC1 (stereo partly shown) — remaining binding (binding, competition with immobilised ligand; 1 µM): 100%
N[C@H]1CCN(c2nccc(-c3cnn4ncccc34)n2)C1 — remaining binding (binding; 1 µM): 97%
O=C(NCC1CCOCC1)c1n[nH]cc1NC(=O)c1c(F)cccc1F — remaining binding (binding, competition with immobilised ligand; 1 µM): 100%
CN(c1nccc(-c2cnn3ncccc23)n1)C1CC1 — remaining binding (binding; 1 µM): 100%
CN(C)C(=O)Cn1cc(-c2nc([C@@](C)(c3ccc(-c4cnc(N)nc4)cc3)C3CC3)no2)cn1 — remaining binding (cell-free assay, competition with immobilised ligand; 1 µM): 100%
CN(C)c1nccc(-c2cnn3ncccc23)n1 — remaining binding (binding; 1 µM): 88%
O=C(NCCCN1CCOCC1)c1ccc(Nc2ncc(Cl)c(-c3ccc(Cl)s3)n2)cc1 — remaining binding (binding, competition with immobilised ligand; 1 µM): 76%
CNC(=O)Nc1ccc2c(c1)CC[C@@]21OC(=O)N(CC(=O)N(Cc2ccc(F)cc2)[C@@H](C)C(F)(F)F)C1=O — remaining binding (cell-free assay, competition with immobilised ligand; 1 µM): 100%
Cc1cnn2ncc(-c3ccnc(N(C)C)n3)c2c1 — remaining binding (binding; 1 µM): 100%
Nc1cnc(N2CCc3cc(S(=O)(=O)Nc4c(F)cc(Cl)cc4F)cc(N4CCCC4=O)c32)nc1 — remaining binding (binding, competition with immobilised ligand; 1 µM): 46%
COc1ccnn2ncc(-c3ccnc(N(C)C)n3)c12 — remaining binding (binding; 1 µM): 100%
O=C(NCc1ncc(C(F)(F)F)cc1Cl)c1ccc2c(c1)C1(CCS(=O)(=O)CC1)[C@H](C1CC1)N2S(=O)(=O)c1ccc(F)cc1 — remaining binding (cell-free assay, competition with immobilised ligand; 1 µM): 100%
CC1CCCN1c1nccc(-c2cnn3ncccc23)n1 (stereo not shown) — remaining binding (binding; 1 µM): 100%
